Measurements from ChEMBL document CHEMBL1221292, “Design, synthesis, and evaluation of quinazoline T cell proliferation inhibitors” (Bioorg Med Chem, 2010).

Tests used:
PBMC = assay: Antiproliferative activity against ConA-stimulated human PBMC after 72 hrs by BrdU incorporation assay; assay type: functional, cell-based
Procedure, shortened: (§1)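 Cells grown in RPMI at 37 °C, 5% CO2, then serum-starved 12 h. PBMC stimulated with ConA 10 µg/mL; Jurkat need no stimulation. 1 × 10^5 cells cultured 3 days with or without inhibitor, duplicate wells. Labelled with 10 µM BrdU, DNA denatured, anti-BrdU-POD added, colorimetric TMB read-out; IC50 derived.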

Jurkat = assay: Antiproliferative activity against human Jurkat cells after 72 hrs by BrdU incorporation assay; assay type: functional, cell-based; procedure, shortened: as §1

| Compound | IC50 (Jurkat) [nM] | IC50 (PBMC) [nM] |
| --- | --- | --- |
| COc1cc(-c2nc(Nc3ccc4cn[nH]c4c3)c3ccccc3n2)cc(OC)c1OC | 600 | 450 |
| COc1cc(-c2nc(Nc3ccc(C)cc3C)c3ccccc3n2)cc(OC)c1OC | 2600 | 750 |
| Oc1cc(-c2nc(NCc3ccc(F)c(F)c3)c3ccccc3n2)cc(O)c1O | 600 | 280 |
| Oc1cc(-c2nc(NCc3ccccc3)c3ccccc3n2)cc(O)c1O | 950 | 7000 |
| Oc1cc(-c2nc(Nc3ccc(OC(F)(F)F)cc3)c3ccccc3n2)cc(O)c1O | 3240 | 2780 |
| Oc1cc(-c2nc(Nc3ccccc3)c3ccccc3n2)cc(O)c1O | 5500 | 650 |
| Cc1ccc(Nc2nc(-c3cc(O)c(O)c(O)c3)nc3ccccc23)c(C)c1 | 3700 | 730 |
| COc1ccc(Nc2nc(-c3cc(O)c(O)c(O)c3)nc3ccccc23)cc1 | 550 | 500 |
| Oc1cc(-c2nc(Nc3ccc4[nH]ncc4c3)c3ccccc3n2)cc(O)c1O | 710 | 780 |
| Nc1ccc(CNc2nc(-c3cc(O)c(O)c(O)c3)nc3ccccc23)cc1 | 670 | 570 |
| Oc1cc(-c2nc(Nc3ccc(Cl)cc3)c3ccccc3n2)cc(O)c1O | 4250 | 550 |
| Oc1cc(-c2nc(Nc3ccc4cn[nH]c4c3)c3ccccc3n2)cc(O)c1O | 690 | 500 |

Continued, in another order:

| IC50 (Jurkat) [nM] | Compound | IC50 (PBMC) [nM] |
| --- | --- | --- |
| 730 | COc1cc(-c2nc(NCc3ccc(Cl)c(Cl)c3)c3ccccc3n2)cc(OC)c1OC | 300 |
| 730 | COc1cc(-c2nc(NCc3ccc(F)c(F)c3)c3ccccc3n2)cc(OC)c1OC | 200 |
| 1100 | COc1ccc(Nc2nc(-c3cc(OC)c(OC)c(OC)c3)nc3ccccc23)cc1 | 500 |
| 230 | COc1cc(-c2nc(Nc3ccc(O)cc3)c3ccccc3n2)cc(OC)c1OC | 300 |
| 600 | COc1cc(-c2nc(NCc3ccccc3)c3ccccc3n2)cc(OC)c1OC | 3250 |
